Laboratory results reported in ChEMBL document CHEMBL1129310, “(Aminoalkyl)indole isothiocyanates as potential electrophilic affinity ligands for the brain cannabinoid receptor” (J Med Chem, 1996).

Columns and labels:
Cannabinoid receptor 1 [1] = biological target: T1, Cannabinoid receptor 1 (Rattus norvegicus, UniProt P20272); assay: Binding affinity against brain cannabinoid receptor 1 using [3H]CP-55940 as radioligand at 0.25 nM concentration
In short: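 Rat brain P2 membranes (30 µg protein) were suspended in 20 mM potassium diethylmalonate pH 7.5 with 2.25 mM MgCl2 and 0.025% β-cyclodextrin, then incubated with [3H]CP-55940 for 1 h at 30 °C. Compounds came from DMSO stocks diluted through β-cyclodextrin. The reaction was stopped with BSA and glass-fibre filtration. Nonspecific binding was defined with 0.1 µM desacetyllevonantradol. Displacement curves were fitted by nonlinear regression, triplicate points.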

Cannabinoid receptor 1 [2] = biological target: T1, Cannabinoid receptor 1; assay: Binding affinity against brain Cannabinoid receptor 1 using [3H]CP-55940 as radioligand at 1.1 nM concentration

T1 sequence (P20272 whole entry): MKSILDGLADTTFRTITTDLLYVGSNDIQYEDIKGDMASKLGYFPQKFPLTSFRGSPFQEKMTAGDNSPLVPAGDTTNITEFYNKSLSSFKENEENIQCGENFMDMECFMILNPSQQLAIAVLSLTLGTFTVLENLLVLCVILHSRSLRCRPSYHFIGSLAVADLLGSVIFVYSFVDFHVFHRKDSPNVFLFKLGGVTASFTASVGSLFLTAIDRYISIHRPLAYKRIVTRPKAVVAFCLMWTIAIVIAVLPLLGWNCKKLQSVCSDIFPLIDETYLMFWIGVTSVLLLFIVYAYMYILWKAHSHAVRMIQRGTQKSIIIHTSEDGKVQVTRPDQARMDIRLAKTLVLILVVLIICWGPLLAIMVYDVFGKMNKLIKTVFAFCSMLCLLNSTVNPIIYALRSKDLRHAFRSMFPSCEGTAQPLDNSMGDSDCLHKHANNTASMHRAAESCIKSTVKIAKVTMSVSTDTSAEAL

| Compound | IC50 (Cannabinoid receptor 1 [1]) [nM] | IC50 (Cannabinoid receptor 1 [2]) [nM] |
| --- | --- | --- |
| O=C(c1cccc2ccccc12)c1cn(CCN2CCOCC2)c2ccccc12 | 46 | – |
| O=C(c1cccc2cc(N=C=S)ccc12)c1cn(CCN2CCOCC2)c2ccccc12 | 530 | – |
| Cc1c(C(=O)c2ccc(N=C=S)c3ccccc23)c2ccccc2n1CCN1CCOCC1 | – | 690 |
| O=C(c1ccc(N=C=S)c2ccccc12)c1cn(CCN2CCOCC2)c2ccccc12 | 440 | – |
| O=C(c1cc(N=C=S)cc2ccccc12)c1cn(CCN2CCOCC2)c2ccccc12 | 920 | – |
| O=C(c1cccc2ccccc12)c1cn(CCN2CCOCC2)c2cc(N=C=S)ccc12 | 160 | – |
